# From ChEMBL document CHEMBL4334464, “From Phenylthiazoles to Phenylpyrazoles: Broadening the Antibacterial Spectrum toward Carbapenem-Resistant Bacteria” (J Med Chem, 2019)
# Active and inactive are the calls of the source. No cut-off for these calls is given here.
# Tests used:
# Staphylococcus aureus [1] = experiment: Antibacterial activity against methicillin-resistant Staphylococcus aureus NRS384-USA300 clinical isolates after 18 to 20 hrs in aerobic condition by CLSI protocol based broth microdilution assay; assay type: functional
# Escherichia coli [2] = experiment: Antimicrobial activity against Escherichia coli JW55031 harboring deltatolC mutant after 18 to 20 hrs in aerobic condition by CLSI protocol based broth microdilution assay; assay type: functional
# Acinetobacter baumannii [3] = experiment: Antibacterial activity against Acinetobacter baumannii ATCC 19606 clinical isolates after 18 to 20 hrs in aerobic condition by CLSI-based broth microdilution assay; assay type: functional; conditions: ATCC 19606 = CIP 70.34 = JCM 6841
# Escherichia coli [4] = experiment: Antibacterial activity against Escherichia coli BW25113 clinical isolates after 18 to 20 hrs in aerobic condition by CLSI-based broth microdilution assay; assay type: functional
# Klebsiella pneumoniae [5] = experiment: Antibacterial activity against Klebsiella pneumoniae BAA-1706 clinical isolates after 18 to 20 hrs in aerobic condition by CLSI-based broth microdilution assay; assay type: functional
# Pseudomonas aeruginosa [6] = experiment: Antibacterial activity against Pseudomonas aeruginosa ATCC 15442 clinical isolates after 18 to 20 hrs in aerobic condition by CLSI-based broth microdilution assay; assay type: functional
# Staphylococcus aureus [7] = experiment: Antibiofilm activity against methicillin-resistant Staphylococcus aureus NRS384-USA300 clinical isolates assessed as inhibition of biofilm formation at 0.5 times MIC incubated for 24 hrs by crystal violet staining based spectrophotometric method relative to control; assay type: functional
# Salmonella enteritidis [8] = experiment: Antibacterial activity against Salmonella enteritidis ATCC 14028 infected in mouse J774 cells assessed as reduction in intracellular bacterial cells at 2 times MIC incubated for 24 hrs followed by re-plating on TSA plate and measured after 18 to 22 hrs relative to control; assay type: functional; conditions: Salmonella enterica subsp. enterica serovar Enteritidis
# Procedure, shortened: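 J774 murine macrophages infected with Salmonella enteritidis ATCC 14028, then treated at 2×MIC for 24 h, in triplicate. Read-out is the percent reduction in intracellular colony forming units versus the untreated control.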
# Acinetobacter baumannii [9] = experiment: Antibacterial activity against Acinetobacter baumannii ATCC BAA 1141 clinical isolates after 18 to 20 hrs in aerobic condition by CLSI-based broth microdilution assay; assay type: functional
# Acinetobacter baumannii [10] = experiment: Antibacterial activity against Acinetobacter baumannii NR 17786 clinical isolates after 18 to 20 hrs in aerobic condition by CLSI-based broth microdilution assay; assay type: functional
# Acinetobacter baumannii [11] = experiment: Antibacterial activity against Acinetobacter baumannii NR 17785 clinical isolates after 18 to 20 hrs in aerobic condition by CLSI-based broth microdilution assay; assay type: functional
# Escherichia coli [12] = experiment: Antibacterial activity against Escherichia coli ATCC 25922 clinical isolates after 18 to 20 hrs in aerobic condition by CLSI-based broth microdilution assay; assay type: functional
# Escherichia coli [13] = experiment: Antibacterial activity against Escherichia coli ATCC 35150 clinical isolates after 18 to 20 hrs in aerobic condition by CLSI-based broth microdilution assay; assay type: functional
# [14] = system: Enterobacter cloacae subsp. cloacae; experiment: Antibacterial activity against Enterobacter cloacae subsp. cloacae ATCC BAA-1143 clinical isolates after 18 to 20 hrs in aerobic condition by CLSI-based broth microdilution assay; assay type: functional
# Klebsiella pneumoniae [15] = experiment: Antibacterial activity against Klebsiella pneumoniae BAA-1144 clinical isolates after 18 to 20 hrs in aerobic condition by CLSI-based broth microdilution assay; assay type: functional
# Salmonella enterica = experiment: Antibacterial activity against Salmonella enterica NR-170 clinical isolates after 18 to 20 hrs in aerobic condition by CLSI-based broth microdilution assay; assay type: functional
# Salmonella enteritidis [16] = experiment: Antibacterial activity against Salmonella enteritidis ATCC 13076 clinical isolates after 18 to 20 hrs in aerobic condition by CLSI-based broth microdilution assay; assay type: functional; conditions: Salmonella enterica subsp. enterica serovar Enteritidis
# Salmonella enteritidis [17] = experiment: Antibacterial activity against Salmonella enteritidis ATCC 14028 clinical isolates after 18 to 20 hrs in aerobic condition by CLSI-based broth microdilution assay; assay type: functional; conditions: Salmonella enterica subsp. enterica serovar Enteritidis
# Salmonella typhimurium = experiment: Antibacterial activity against Salmonella typhimurium ATCC 700720 after 18 to 20 hrs in aerobic condition by CLSI-based broth microdilution assay; assay type: functional; conditions: Salmonella enterica subsp. enterica serovar Typhimurium
# Shigella flexneri = experiment: Antibacterial activity against Shigella flexneri ATCC 9199 clinical isolates after 18 to 20 hrs in aerobic condition by CLSI-based broth microdilution assay; assay type: functional
# Escherichia coli [18] = experiment: Antibacterial activity against carbapenem-resistant Escherichia coli BAA-2452 clinical isolates after 18 to 20 hrs in aerobic condition by CLSI-based broth microdilution assay; assay type: functional
# Escherichia coli [19] = experiment: Antibacterial activity against carbapenem-resistant Escherichia coli BAA-2469 clinical isolates after 18 to 20 hrs in aerobic condition by CLSI-based broth microdilution assay; assay type: functional
# Klebsiella pneumoniae [20] = experiment: Antibacterial activity against carbapenem-resistant Klebsiella pneumoniae ATCC BAA-1705 clinical isolates after 18 to 20 hrs in aerobic condition by CLSI-based broth microdilution assay; assay type: functional
# Klebsiella pneumoniae [21] = experiment: Antibacterial activity against carbapenem-resistant Klebsiella pneumoniae ATCC BAA-2146 clinical isolates after 18 to 20 hrs in aerobic condition by CLSI-based broth microdilution assay; assay type: functional
# Acinetobacter baumannii [22] = experiment: Antibacterial activity against carbapenem-resistant Acinetobacter baumannii ATCC BAA 1605 clinical isolates after 18 to 20 hrs in aerobic condition by CLSI-based broth microdilution assay; assay type: functional
# Pseudomonas aeruginosa [23] = experiment: Antibacterial activity against carbapenem-resistant Pseudomonas aeruginosa ATCC 1744 clinical isolates after 18 to 20 hrs in aerobic condition by CLSI-based broth microdilution assay; assay type: functional
# [24] = Apparent permeability across basolateral to apical side in human Caco2 cells after 2 hrs by LC/MS/MS analysis; assay type: ADME, cell-based; conditions: Caco-2
# [25] = Efflux ratio of apparent permeability across basolateral to apical side over apical to basolateral side in human Caco2 cells after 2 hrs by LC/MS/MS analysis; assay type: ADME, cell-based; conditions: Caco-2
compound,measurement,setting,value
CCCCCCC#Cc1ccc(-n2ncc(/C(C)=N/NC(=N)N)c2C)cc1,MIC,Staphylococcus aureus [1],2 µg/mL
same,MIC,Escherichia coli [2],8 µg/mL
C/C(=N\NC1=NCCN1)c1cnn(-c2ccc(C#CC(C)(C)O)cc2)c1C,MIC,Staphylococcus aureus [1],32 µg/mL
same,MIC,Escherichia coli [2],16 µg/mL
CCCC#Cc1ccc(-n2ncc(/C(C)=N/NC3=NCCN3)c2C)cc1,MIC,Staphylococcus aureus [1],8 µg/mL
same,MIC,Escherichia coli [2],16 µg/mL
C/C(=N\NC(=N)N)c1cnn(-c2ccc(C#CC(C)(C)C)cc2)c1C,MIC,Staphylococcus aureus [1],8 µg/mL
same,MIC,Escherichia coli [2],8 µg/mL
CCN(CC)CC#Cc1ccc(-n2ncc(/C(C)=N/NC(=N)N)c2C)cc1,MIC,Staphylococcus aureus [1],128 µg/mL
same,MIC,Escherichia coli [2],128 µg/mL
CCCCC#Cc1ccc(-n2ncc(/C(C)=N/NC(=N)N)c2C)cc1,MIC,Staphylococcus aureus [1],2 µg/mL
same,MIC,Escherichia coli [2],4 µg/mL
CCCCC#Cc1ccc(-n2ncc(/C(C)=N/NC3=NCCN3)c2C)cc1,MIC,Staphylococcus aureus [1],2 µg/mL
same,MIC,Escherichia coli [2],4 µg/mL
C/C(=N/NC(=N)N)c1sc(-c2ccc(C#Cc3ccccc3)cc2)nc1C,Activity,Escherichia coli [2],inactive
same,Activity,Acinetobacter baumannii [3],inactive
same,Activity,Escherichia coli [4],inactive
same,Activity,Klebsiella pneumoniae [5],inactive
same,Activity,Pseudomonas aeruginosa [6],inactive
C/C(=N\NC1=NCCN1)c1cnn(-c2ccc(C#CC(C)(C)C)cc2)c1C,MIC,Staphylococcus aureus [1],16 µg/mL
same,MIC,Escherichia coli [2],16 µg/mL
same,inhibition (INH),Staphylococcus aureus [7],62%
NC[C@H]1O[C@H](O[C@H]2[C@H](O)[C@@H](O[C@H]3O[C@H](CO)[C@@H](O)[C@H](N)[C@H]3O)[C@H](N)C[C@@H]2N)[C@H](O)[C@@H](O)[C@@H]1O,Activity,Salmonella enteritidis [8],inactive
C/C(=N\NC1=NCCN1)c1cnn(-c2ccc(C#CC3CCCCC3)cc2)c1C,MIC,Staphylococcus aureus [1],4 µg/mL
same,MIC,Escherichia coli [2],4 µg/mL
GENTAMICIN,MIC,Acinetobacter baumannii [3],16 µg/mL
same,MIC,Acinetobacter baumannii [9],4 µg/mL
same,MIC,Acinetobacter baumannii [10],64 µg/mL
same,MIC,Acinetobacter baumannii [11],> 64 µg/mL
same,MIC,Escherichia coli [12],1 µg/mL
same,MIC,Escherichia coli [13],1 µg/mL
same,MIC,[14],1 µg/mL
same,MIC,Klebsiella pneumoniae [5],8 µg/mL
same,MIC,Klebsiella pneumoniae [15],16 µg/mL
same,MIC,Salmonella enterica,1 µg/mL
same,MIC,Salmonella enteritidis [16],1 µg/mL
same,MIC,Salmonella enteritidis [17],1 µg/mL
same,MIC,Salmonella typhimurium,1 µg/mL
same,MIC,Shigella flexneri,1 µg/mL
same,MIC,Pseudomonas aeruginosa [6],2 µg/mL
C[C@@H](O)[C@H]1C(=O)N2C(C(=O)O)=C(SCCNC=N)C[C@H]12 [IMIPENEM ANHYDROUS],MIC,Escherichia coli [18],32 µg/mL
same,MIC,Escherichia coli [19],32 µg/mL
same,MIC,Klebsiella pneumoniae [20],32 µg/mL
same,MIC,Klebsiella pneumoniae [21],32 µg/mL
same,MIC,Acinetobacter baumannii [22],32 µg/mL
same,MIC,Pseudomonas aeruginosa [23],16 µg/mL
CC(=O)C(=CN(C)C)C(C)=O,Papp B→A at 2 h,[24],1.2 ×10⁻⁶ cm/s
same,efflux ratio at 2 h,[25],> 2
